Results published in article PMC12744307 (ACS infectious diseases, 2023).
In brackets after ≈: the same amount, converted by molar mass. Read-outs that look alike come from different tables or passages of the source. Ends that are not written are not given here.

What was measured:
S. aureus USA300 = test: microbe, parasite or virus in culture; type: cell-based, Staphylococcus aureus; conditions: for MIC: Staphylococcus aureus
[1] = Effect of MHB dilution on antimicrobial activity of a panel of antibiotics; type: cell-based; conditions: MHB from 100% to 12.5% (Figure S2)
E. coli membrane = test: Membrane permeabilization; type: cell-based, Escherichia coli; conditions: Figure S4A
[2] = tested on: preformed biofilms of S. aureus USA300 LAC; test: Disruption of preformed biofilms; type: cell-based, Staphylococcus aureus; conditions: 100% MHB, 24 h treatment, XTT
Procedure, shortened: (§1)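 Biofilms grown from an exponential-phase culture (OD600 ~0.4) for 24 h at 37°C in TSB, then washed with PBS to remove planktonic cells. Treated with peptide in MHB (different strengths) for 24 h at 37°C. Live cells measured with XTT in TSB (2 h, 37°C, A450), blanked on medium with XTT. Results given as % of water-treated biofilm, mean ± SD, one-way ANOVA.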

E. coli E423–17 = type: cell-based, Escherichia coli
[3] = tested on: preformed biofilms of E. coli E423–17; test: Disruption of preformed biofilms; type: cell-based, Escherichia coli
Procedure, shortened: as §1

S. aureus USA300 LAC = type: cell-based, Staphylococcus aureus; conditions: 17 passages at sub-MIC, MHB
P. aeruginosa 152 = type: cell-based, Pseudomonas aeruginosa
A. baumannii B28–16 = type: cell-based, Acinetobacter baumannii
[4] = tested on: S. aureus USA300 membrane; test: Membrane depolarization; type: cell-based, Staphylococcus aureus; conditions: peptide up to 2× MIC; Triton X-100 0.1% (Figure 5C)
Procedure, shortened: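 Exponential-phase MRSA USA300 grown in TSB, washed, and resuspended in 2 volumes of PBS with 25 mM glucose. Energised for 15 min at 37°C, then given 500 nM (final) DiBAC4(3). Baseline fluorescence (ex 485/em 520 nm) read for 20 min; peptide then added and reading continued for 40 min. Triton X-100 (0.1%) was the positive control.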

[5] = MRSA|USA300, read-out: Antimicrobial activity (MIC), MRSA in MHB, 10% human serum
[6] = MRSA|USA300, read-out: Antimicrobial activity (MIC), MRSA in MHB, NaCl (150 mM)
[7] = MRSA|USA300, pH 6.3, read-out: Antimicrobial activity (MIC), MRSA in MHB, pH 6.3
[8] = MRSA|USA300, pH 7.2, read-out: Antimicrobial activity (MIC), MRSA in MHB, pH 7.2

NCC[C@H](O)C(=O)N[C@@H]1C[C@H](N)[C@@H](O[C@H]2O[C@H](CN)[C@@H](O)[C@H](O)[C@H]2O)[C@H](O)[C@H]1O[C@H]1O[C@H](CO)[C@@H](O)[C@H](N)[C@H]1O [Amikacin]
MIC (S. aureus USA300; [5]): 32 µM (≈ 18.7 µg/mL)
MIC (S. aureus USA300; [6]): 32 µM (≈ 18.7 µg/mL)
Change in MIC with the dilution of MHB [1]: small changes in MIC values

CCCCCCCCCC(=O)N[C@@H](Cc1c[nH]c2ccccc12)C(=O)N[C@H](CC(N)=O)C(=O)N[C@@H](CC(=O)O)C(=O)N[C@@H]1C(=O)NCC(=O)N[C@@H](CCCN)C(=O)N[C@@H](CC(=O)O)C(=O)N[C@H](C)C(=O)N[C@@H](CC(=O)O)C(=O)NCC(=O)N[C@H](CO)C(=O)N[C@@H]([C@H](C)CC(=O)O)C(=O)N[C@@H](CC(=O)c2ccccc2N)C(=O)O[C@@H]1C [Daptomycin]
Antimicrobial activity (MIC) (S. aureus USA300; USA300): 1 µM
Antimicrobial activity (MIC) (S. aureus USA300; USA300, pH 6.3): 1 µM
Antimicrobial activity (MIC) (S. aureus USA300; USA300, pH 7.2): 1 µM

CNC(C)C1CCC(N)C(OC2C(N)CC(N)C(OC3OCC(C)(O)C(NC)C3O)C2O)O1 (centres unmarked) [Gentamicin]
Membrane permeation (PI fluorescence) (E. coli membrane): did not permeate the E. coli membrane
MIC (S. aureus USA300; [7]): 1 to 2 µM (≈ 0.478 to 0.955 µg/mL)
MIC (S. aureus USA300; [8]): 0.5 µM (≈ 0.239 µg/mL)
MIC (S. aureus USA300; [5]): 0.5 to 1 µM (≈ 0.239 to 0.478 µg/mL)
MIC (S. aureus USA300; [6]): 1 µM (≈ 0.478 µg/mL)

CC[C@H](C)[C@H](NC(=O)[C@H](CCCCN)NC(=O)[C@H](CCC(=O)O)NC(=O)[C@H](CCCCN)NC(=O)[C@H](CO)NC(=O)[C@H](CCCCN)NC(=O)[C@H](CCCNC(=N)N)NC(=O)[C@H](Cc1ccccc1)NC(=O)[C@H](Cc1ccccc1)NC(=O)[C@H](CC(=O)O)NC(=O)CNC(=O)[C@H](CC(C)C)NC(=O)[C@@H](N)CC(C)C)C(=O)NCC(=O)N[C@@H](CCCCN)C(=O)N[C@@H](CCC(=O)O)C(=O)N[C@@H](Cc1ccccc1)C(=O)N[C@@H](CCCCN)C(=O)N[C@@H](CCCNC(=N)N)C(=O)N[C@H](C(=O)N[C@H](C(=O)N[C@@H](CCC(N)=O)C(=O)N[C@@H](CCCNC(=N)N)C(=O)N[C@H](C(=O)N[C@@H](CCCCN)C(=O)N[C@@H](CC(=O)O)C(=O)N[C@@H](Cc1ccccc1)C(=O)N[C@@H](CC(C)C)C(=O)N[C@@H](CCCNC(=N)N)C(=O)N[C@@H](CC(N)=O)C(=O)N[C@@H](CC(C)C)C(=O)N[C@H](C(=O)N1CCC[C@H]1C(=O)N[C@@H](CCCNC(=N)N)C(=O)N[C@H](C(=O)N[C@@H](CCC(=O)O)C(=O)N[C@@H](CO)C(=O)O)[C@@H](C)O)C(C)C)[C@@H](C)CC)C(C)C)[C@@H](C)CC [LL-37]
Antibiofilm activity against 24 h preformed biofilms [2]: essentially no antibiofilm activity
Activity (MIC), screen of LL-37 fragments (S. aureus USA300; 12.5% MHB (Figure 3)): became active
Activity (MIC), screen of LL-37 fragments (S. aureus USA300; 100% MHB (Figure 3)): did not display any activity
Antimicrobial activity (MIC) in cell culturing media (S. aureus USA300; RPMI and DMEM media (Table S2)): remained active
Activity (MIC), screen of LL-37 fragments (E. coli E423–17; 100% MHB, rich media (Figure 3)): active
Antimicrobial activity (MIC) in cell culturing media (E. coli E423–17; RPMI and DMEM media (Table S2)): remained active
Effect on biofilms with increase in peptide concentration ([3]; 12.5% MHB (Figure S1)): dose-dependent antibiofilm effect is clear
Effect on biofilms with increase in peptide concentration ([3]; 100% MHB (Figure S1)): subtle effect

CC(=O)NC[C@H]1CN(c2ccc(N3CCOCC3)c(F)c2)C(=O)O1 [Linezolid]
MIC (S. aureus USA300; [7]): 8 µM (≈ 2.7 µg/mL)
MIC (S. aureus USA300; [8]): 8 µM (≈ 2.7 µg/mL)
MIC (S. aureus USA300; [5]): 8 µM (≈ 2.7 µg/mL)
Change in MIC with the dilution of MHB [1]: essentially no changes in antibacterial activity

C/C(=C\C(=O)OCCCCCCCCC(=O)O)C[C@@H]1OC[C@H](C[C@@H]2O[C@H]2[C@@H](C)[C@H](C)O)[C@@H](O)[C@H]1O [Muporicin]
Antimicrobial activity (MIC) (S. aureus USA300; MRSA in MHB, 10% human serum): 4 µM
Antimicrobial activity (MIC) (S. aureus USA300; MRSA in MHB, 20% human serum): 4 µM
Antimicrobial activity (MIC) (S. aureus USA300; MRSA in MHB, NaCl (150 mM)): 1 µM
Antimicrobial activity (MIC) (S. aureus USA300; MRSA in MHB, pH 6.3): 0.5 µM
Antimicrobial activity (MIC) (S. aureus USA300; MRSA in MHB, pH 7.2): 1 µM
Change in MIC with the dilution of MHB [1]: essentially no changes in antibacterial activity

CCOc1ccc2ccccc2c1C(=O)N[C@@H]1C(=O)N2[C@@H]1SC(C)(C)[C@@H]2C(=O)O [Nafcillin]
MIC (S. aureus USA300; [5]): 16 µM (≈ 6.63 µg/mL)
MIC (S. aureus USA300; [6]): 32 µM (≈ 13.3 µg/mL)
Change in MIC with the dilution of MHB [1]: small changes in MIC values
Fold increase of MIC after multiple passages (S. aureus USA300 LAC): 32 fold

NC[C@H]1O[C@H](O[C@H]2[C@H](O)[C@@H](O[C@H]3O[C@H](CO)[C@@H](O)[C@H](N)[C@H]3O)[C@H](N)C[C@@H]2N)[C@H](N)C[C@@H]1O [Tobramycin]
MIC (S. aureus USA300; [6]): 4 µM (≈ 1.87 µg/mL)
Change in MIC with the dilution of MHB [1]: essentially no changes in antibacterial activity

CN[C@H](CC(C)C)C(=O)N[C@H]1C(=O)N[C@@H](CC(N)=O)C(=O)N[C@H]2C(=O)N[C@H]3C(=O)N[C@H](C(=O)N[C@H](C(=O)O)c4cc(O)cc(O)c4-c4cc3ccc4O)[C@H](O)c3ccc(c(Cl)c3)Oc3cc2cc(c3O[C@@H]2O[C@H](CO)[C@@H](O)[C@H](O)[C@H]2O[C@H]2C[C@](C)(N)[C@H](O)[C@H](C)O2)Oc2ccc(cc2Cl)[C@H]1O [Vancomycin]
MIC (S. aureus USA300; [7]): 0.5 µM (≈ 0.725 µg/mL)
MIC (S. aureus USA300; [8]): 0.5 µM (≈ 0.725 µg/mL)
MIC (S. aureus USA300; [5]): 0.5 µM (≈ 0.725 µg/mL)
MIC (S. aureus USA300; [6]): 0.5 to 1 µM (≈ 0.725 to 1.45 µg/mL)
Change in MIC with the dilution of MHB [1]: essentially no changes in antibacterial activity

KEKIGKEFKR-NH2 (C-terminus assumed) [KE-10]
Antimicrobial activity (MIC) in cell culturing media (S. aureus USA300; USA300): > 64 µM

KRIVQRIK-NH2 [W538]
Activity (MIC), screen of LL-37 fragments (E. coli E423–17; E423–17): 8 µM
Activity (MIC), P. aeruginosa (P. aeruginosa 152): >32 µM

KRIWQRIK-NH2 [W539]
Activity (MIC), P. aeruginosa (P. aeruginosa 152): >32 µM

KRIWQRWK-NH2 [W540]
Toxicity to HaCaT cells (viability) (human skin HaCaT cells): more toxic than other peptides
Activity (MIC), P. aeruginosa (P. aeruginosa 152): >32 µM

KRWWQRWK-NH2 [W541]
Activity (MIC), E. coli (E. coli E423–17; E423–17): 8 µM
Activity (MIC), P. aeruginosa (P. aeruginosa 152): >32 µM

KRWWQWWK-NH2 [W542]
Activity (MIC), A. baumannii (A. baumannii B28–16): 32 µM
Activity (MIC), S. aureus (S. aureus USA300; USA300): 8 µM
Activity (MIC), E. coli (E. coli E423–17; E423–17): 4 µM
Activity (MIC), P. aeruginosa (P. aeruginosa 152): 4 to 8 µM

RIKDFLRNLV-NH2 (C-terminus assumed) [RIK-10]
Activity (MIC), screen of LL-37 fragments (S. aureus USA300; 12.5% MHB (Figure 3)): became active
Antimicrobial activity (MIC) in cell culturing media (S. aureus USA300; RPMI and DMEM media (Table S2)): poor activity
Activity (MIC), screen of LL-37 fragments (E. coli E423–17; E423–17): 16 µM
Antimicrobial activity (MIC) in DMEM (E. coli E423–17; E423–17): 8 µM
Antimicrobial activity in RPMI (E. coli E423–17; RPMI (Table S2)): poor activity

RRWWRWWL-NH2 [W544]
Toxicity to HaCaT cells (viability) (human skin HaCaT cells): more toxic than other peptides
Activity (MIC), S. aureus (S. aureus USA300; USA300): 4 µM
Activity (MIC), E. coli (E. coli E423–17; E423–17): 4 µM
Activity (MIC), P. aeruginosa (P. aeruginosa 152): 4 µM

RRWWRWWR-NH2 [W543]
Toxicity to HaCaT cells (viability) (human skin HaCaT cells): least toxic
Antimicrobial activity (MIC) (S. aureus USA300; USA300): 8 µM
Antimicrobial activity (MIC) (S. aureus USA300; USA300, pH 7.2): 8 µM
Activity (MIC), E. coli (E. coli E423–17; E423–17): 8 µM
Activity (MIC), P. aeruginosa (P. aeruginosa 152): 8 µM

Triton X-100
Membrane depolarization [4]: strong membrane depolarization

colistin
Membrane permeation (PI fluorescence) (E. coli membrane): powerful membrane permeator
